Experimental data: ChEMBL document CHEMBL1156239, “Synthesis, anticonvulsant and antimicrobial activities of some new 2-acetylnaphthalene derivatives” (Bioorg Med Chem, 2010)
≈ marks a conversion by molar mass, not a printed value. Calls of active or inactive are those of the source. The calls are words filed in the database; no cut-off is given here.

How the values were obtained:
Staphylococcus aureus = assay: Antibacterial activity against Staphylococcus aureus ATCC 25923 after 24 hrs by broth microdilution method; assay type: functional; settings: ATCC 25923, 24 h
In short: (§1)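 Broth microdilution in Mueller Hinton broth; compound stocks in DMSO, diluted into test medium. Plates incubated at 35 °C and read visually after 24 h. MIC taken as lowest concentration preventing visible growth. Ampicillin reference.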

Enterococcus faecalis = assay: Antibacterial activity against Enterococcus faecalis ATCC 29212 after 24 hrs by broth microdilution method; assay type: functional; settings: ATCC 29212, 24 h; in short: as §1
Escherichia coli = assay: Antibacterial activity against Escherichia coli ATCC 25922 after 24 hrs by broth microdilution method; assay type: functional; settings: ATCC 25922, 24 h; in short: as §1
Mus musculus [1] = assay: Anticonvulsant activity in CF1 mouse assessed as inhibition of maximal electroshock-induced seizures at 30 mg/kg, ip after 0.5 hrs; assay type: functional, organism-based; parameters: dose 30 mg/kg
In short: (§2)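 Male albino CF#1 mice (18–25.5 g), compound suspended in 0.5% methylcellulose, given ip 0.5 h or 4 h before test. Eyes treated with 0.5% tetracaine HCl in saline; corneal-type MES at 60 Hz, 50 mA for 0.2 s; protection scored as animals protected/tested.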

Mus musculus [2] = assay: Anticonvulsant activity in CF1 mouse assessed as inhibition of maximal electroshock-induced seizures at 100 mg/kg, ip after 0.5 hrs; assay type: functional, organism-based; parameters: dose 100 mg/kg; in short: as §2
Mus musculus [3] = assay: Anticonvulsant activity in CF1 mouse assessed as inhibition of maximal electroshock-induced seizures at 300 mg/kg, ip after 0.5 hrs; assay type: functional, organism-based; parameters: dose 300 mg/kg; in short: as §2
Mus musculus [4] = assay: Anticonvulsant activity in CF1 mouse assessed as inhibition of maximal electroshock-induced seizures at 30 mg/kg, ip after 4 hrs; assay type: functional, organism-based; parameters: dose 30 mg/kg; in short: as §2
Mus musculus [5] = assay: Anticonvulsant activity in CF1 mouse assessed as inhibition of maximal electroshock-induced seizures at 100 mg/kg, ip after 4 hrs; assay type: functional, organism-based; parameters: dose 100 mg/kg; in short: as §2
Mus musculus [6] = assay: Anticonvulsant activity in CF1 mouse assessed as inhibition of maximal electroshock-induced seizures at 300 mg/kg, ip after 4 hrs; assay type: functional, organism-based; parameters: dose 300 mg/kg; in short: as §2
Mus musculus [7] = assay: Neurotoxicity in CF1 mouse at 30 mg/kg, ip after 0.5 hrs by rotarod test; assay type: toxicity, organism-based; parameters: dose 30 mg/kg, route intraperitoneal; settings: in vivo
In short: (§3)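 Male albino CF#1 mice (18–25.5 g) dosed ip with compound suspended in 0.5% methylcellulose, 0.5 h or 4 h before testing; neurotoxicity assessed by rotarod, scored as number toxic/number tested.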

Mus musculus [8] = assay: Neurotoxicity in CF1 mouse at 100 mg/kg, ip after 0.5 hrs by rotarod test; assay type: toxicity, organism-based; parameters: dose 100 mg/kg, route intraperitoneal; settings: in vivo; in short: as §3
Mus musculus [9] = assay: Neurotoxicity in CF1 mouse at 300 mg/kg, ip after 0.5 hrs by rotarod test; assay type: toxicity, organism-based; parameters: dose 300 mg/kg, route intraperitoneal; settings: in vivo; in short: as §3
Mus musculus [10] = assay: Neurotoxicity in CF1 mouse at 30 mg/kg, ip after 4 hrs by rotarod test; assay type: toxicity, organism-based; parameters: dose 30 mg/kg, route intraperitoneal; settings: in vivo; in short: as §3
Mus musculus [11] = assay: Neurotoxicity in CF1 mouse at 100 mg/kg, ip after 4 hrs by rotarod test; assay type: toxicity, organism-based; parameters: dose 100 mg/kg, route intraperitoneal; settings: in vivo; in short: as §3
Mus musculus [12] = assay: Neurotoxicity in CF1 mouse at 300 mg/kg, ip after 4 hrs by rotarod test; assay type: toxicity, organism-based; parameters: dose 300 mg/kg, route intraperitoneal; settings: in vivo; in short: as §3
Pseudomonas aeruginosa = assay: Antibacterial activity against Pseudomonas aeruginosa ATCC 27853 after 24 hrs by broth microdilution method; assay type: functional; settings: ATCC 27853, 24 h; in short: as §1
Pichia kudriavzevii = assay: Antifungal activity against Candida krusei ATCC 6258 after 48 hrs by broth microdilution method; assay type: functional; settings: ATCC 6258, 48 h
Candida parapsilosis = assay: Antifungal activity against Candida parapsilosis ATCC 22019 after 48 hrs by broth microdilution method; assay type: functional; settings: Lodderomyces parapsilosis, ATCC 22019, 48 h
Mus musculus [13] = assay: Neurotoxicity in CF1 mouse assessed as hyperactivity at 300 mg/kg, ip after 0.5 hrs by rotarod test; assay type: toxicity, organism-based; parameters: dose 300 mg/kg, route intraperitoneal; settings: in vivo
Mus musculus [14] = assay: Neurotoxicity in CF1 mouse assessed as ability to grasp rotarod at 300 mg/kg, ip after 4 hrs by rotarod test; assay type: toxicity, organism-based; parameters: dose 300 mg/kg, route intraperitoneal; settings: in vivo
In short: (§4)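 Male albino CF#1 mice (18–25.5 g), free access to food and water except during testing, under NINDS Anticonvulsant Screening Program procedures. Compounds were suspended in 0.5% methylcellulose and given ip. Neurotoxicity was scored by rotarod 0.5 h and 4 h after dosing, at screening doses of 30, 100 or 300 mg/kg. Results are reported as affected/tested animals.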

Mus musculus [15] = assay: Neurotoxicity in CF1 mouse assessed as mortality at 300 mg/kg, ip after 4 hrs by rotarod test; assay type: toxicity, organism-based; parameters: dose 300 mg/kg, route intraperitoneal; settings: in vivo; in short: as §4
Mus musculus [16] = assay: Anticonvulsant activity in CF1 mouse assessed as inhibition of maximal electroshock-induced […] seizures at 300 mg/kg, ip after 0.5 hrs; assay type: functional, organism-based; parameters: dose 300 mg/kg; in short: as §2
Mus musculus [17] = assay: Neurotoxicity in CF1 mouse assessed as ability to grasp rotarod at 300 mg/kg, ip after 0.5 hrs by rotarod test; assay type: toxicity, organism-based; parameters: dose 300 mg/kg, route intraperitoneal; settings: in vivo; in short: as §3

SMILES | MIC (Staphylococcus aureus) [µg/mL] | MIC (Enterococcus faecalis) [µg/mL] | MIC (Escherichia coli) [µg/mL] | inhibition (Mus musculus [1]) | inhibition (Mus musculus [2]) | inhibition (Mus musculus [3]) | inhibition (Mus musculus [4]) | inhibition (Mus musculus [5]) | inhibition (Mus musculus [6]) | Activity (Mus musculus [7]) | Activity (Mus musculus [8]) | Activity (Mus musculus [9]) | Activity (Mus musculus [10]) | Activity (Mus musculus [11]) | Activity (Mus musculus [12]) | MIC (Pseudomonas aeruginosa) [µg/mL] | MIC (Pichia kudriavzevii) [µg/mL] | MIC (Candida parapsilosis) [µg/mL] | also measured
CC1(C)S[C@@H]2[C@H](NC(=O)[C@H](N)c3ccccc3)C(=O)N2[C@H]1C(=O)O [AMPICILLIN] | 1 (≈ 2.86 µM) | 2 (≈ 5.72 µM) | 8 (≈ 22.9 µM) | – | – | – | – | – | – | – | – | – | – | – | – | – | – | – | –
CC(C)CC(=O)OC(C)c1ccc2ccccc2c1 (stereo unspecified) | – | – | – | inactive | inactive | inactive | inactive | inactive | inactive | Non-toxic | Non-toxic | Non-toxic | Non-toxic | Non-toxic | Non-toxic | – | – | – | –
CCCCC(=O)OC(C)c1ccc2ccccc2c1 (stereo unspecified) | – | – | – | inactive | inactive | inactive | inactive | inactive | inactive | Non-toxic | Non-toxic | Non-toxic | Non-toxic | Non-toxic | Non-toxic | – | – | – | –
CC(C)(C)OC(=O)NCCCC(=O)OC(Cn1ccnc1)c1ccc2ccccc2c1 (stereo unspecified) | 16 (≈ 37.8 µM) | 128 (≈ 302 µM) | > 1020 | inactive | Active | Active | inactive | inactive | Active | Non-toxic | – | – | Non-toxic | Non-toxic | Non-toxic | > 1020 | > 1020 | > 1020 | –
CCCCC(=O)OC(Cn1ccnc1)c1ccc2ccccc2c1 (stereo unspecified) | 8 (≈ 24.8 µM) | 32 (≈ 99.3 µM) | > 1020 | Active | Active | Active | inactive | – | – | Non-toxic | Non-toxic | – | Non-toxic | Non-toxic | Toxic | > 1020 | 128 (≈ 397 µM) | 128 (≈ 397 µM) | Activity (Mus musculus [13]): Toxic; Activity (Mus musculus [14]): Toxic; Activity (Mus musculus [15]): Toxic
O=C(OC(Cn1ccnc1)c1ccc2ccccc2c1)c1ccc(Cl)cc1 (stereo unspecified) | 32 (≈ 84.9 µM) | 128 (≈ 340 µM) | 1020 (≈ 2720 µM) | inactive | inactive | Active | inactive | inactive | inactive | Non-toxic | Non-toxic | – | Non-toxic | Non-toxic | Non-toxic | 1020 (≈ 2720 µM) | 512 (≈ 1360 µM) | 512 (≈ 1360 µM) | –
OC(Cn1cncn1)(Cn1cncn1)c1ccc(F)cc1F [FLUCONAZOLE] | – | – | – | – | – | – | – | – | – | – | – | – | – | – | – | – | 64 (≈ 209 µM) | 8 (≈ 26.1 µM) | –
C/C(=N\CCCC(=O)O)c1ccc2ccccc2c1O | – | – | – | inactive | inactive | inactive | inactive | inactive | inactive | Non-toxic | Non-toxic | Toxic | Non-toxic | Non-toxic | Non-toxic | – | – | – | –
O=C(Cn1ccnc1)c1ccc2ccccc2c1O | 64 (≈ 254 µM) | 64 (≈ 254 µM) | 1020 (≈ 4060 µM) | inactive | inactive | Active | inactive | inactive | Active | Non-toxic | Non-toxic | – | Non-toxic | Non-toxic | Non-toxic | > 1020 | 64 (≈ 254 µM) | 32 (≈ 127 µM) | –
CC(OC(=O)CCCNC(=O)OC(C)(C)C)c1ccc2ccccc2c1 (stereo unspecified) | – | – | – | inactive | inactive | inactive | inactive | inactive | inactive | Non-toxic | – | Non-toxic | Non-toxic | Non-toxic | Non-toxic | – | – | – | –
Oc1c(C(O)Cn2ccnc2)ccc2ccccc12 (stereo unspecified) | 512 (≈ 2010 µM) | 256 (≈ 1010 µM) | > 1020 | inactive | inactive | inactive | inactive | inactive | inactive | Non-toxic | Non-toxic | – | Non-toxic | Non-toxic | Non-toxic | > 1020 | 512 (≈ 2010 µM) | 512 (≈ 2010 µM) | –
CCCC(CCC)C(=O)OC(C)c1ccc2ccccc2c1 (stereo unspecified) | – | – | – | inactive | inactive | inactive | inactive | inactive | inactive | Non-toxic | Non-toxic | Non-toxic | Non-toxic | Non-toxic | Non-toxic | – | – | – | –
CCCC(=O)OC(Cn1ccnc1)c1ccc2ccccc2c1 (stereo unspecified) | 8 (≈ 25.9 µM) | 128 (≈ 415 µM) | > 1020 | inactive | Active | – | inactive | inactive | Active | Non-toxic | – | – | Non-toxic | Non-toxic | Non-toxic | > 1020 | 256 (≈ 830 µM) | 64 (≈ 208 µM) | inhibition (Mus musculus [16]): Active; Activity (Mus musculus [17]): Toxic
